Reference: ChEMBL document CHEMBL1147980, “Nicotinic acid receptor agonists differentially activate downstream effectors” (J Biol Chem, 2007)
The source made the active and inactive calls. The calls are words filed in the database; no cut-off is given here.

How the values were obtained:
[1] = system: Adipocyte; test: Inhibition of isoproterenol-induced lipolysis in human subcutaneous adipocytes after 5 hrs
[2] = system: Mus musculus; test: Induction of flushing response in ip dosed C57/BL6 mouse; assay type: organism-based, C57Bl/6; conditions: in vivo
Outline: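 Male C57Bl/6 mice, 8-10 weeks, anesthetized with Nembutal i.p. (80 mg/10 ml/kg). Laser Doppler perfusion imaging centred on the ventral right ear. After a 3 min baseline, vehicle or agonist is given i.p. (5 ml/kg) and readings continue about 15 min. Output is % change from pre-injection baseline, 3-26 animals per group.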

[3] = system: Rattus norvegicus; test: Reduction of free fatty acid level in po dosed Sprague-Dawley rat plasma relative to baseline; assay type: functional; design: scale not given: the % may be the effect or the level left
Outline: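 Male Sprague-Dawley rats, 7-10 weeks (~350 g), jugular vein cannulated, fasted 16 hr. Baseline blood drawn, then oral vehicle (PBS, 5% HPBCD or 0.5% methylcellulose) or drug at 2 ml/kg. Blood sampled via cannula at set times; serum NEFA assayed by NEFA-C kit, A550. Expressed as % baseline FFA, four or more independent experiments.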

[4] = system: Mus musculus; test: Reduction of free fatty acid level in ip dosed C57/BL6 mouse plasma after 10 mins; assay type: functional, organism-based; conditions: C57Bl/6
Outline: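 Male C57Bl/6 mice, 8-10 weeks (~25 g), fasted 16 hr, dosed i.p. with compound in PBS or PBS vehicle (5 ml/kg). Killed after 10 min; cardiac blood taken and serum obtained by centrifugation at 4°C. NEFA measured colorimetrically with the NEFA-C two-reagent kit, 37°C incubations, A550. Three or more experiments in triplicate; one-way ANOVA with Bonferroni.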

[5] = system: Mus musculus; test: Inhibition of nicotinic acid induced flushing response in ip dosed C57/BL6 mouse; assay type: functional, organism-based; conditions: C57Bl/6
Outline: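 Laser Doppler ear flushing in anesthetized male C57Bl/6 mice. Vehicle or competing agonist is given i.p. together with Nembutal, 10 min before baseline. After a 3 min baseline, nicotinic acid 30 mg/kg i.p. is injected. Response is % change from pre-nicotinic acid baseline, 5 or 11 animals per group.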

| Compound | EC50 [1] | Activity [2] | Activity [3] | Activity [4] | Activity [5] |
| --- | --- | --- | --- | --- | --- |
| O=C(O)c1cccnc1 [NIACIN] | 0.9 µM | Toxic |  |  |  |
| CC(C)c1cc(C(=O)O)n[nH]1 |  | Non-toxic | 75% | Dose-dependent effect |  |
| O=C(O)c1cc(Cc2cccc(Cl)c2)[nH]n1 |  | Non-toxic |  |  |  |
| Cc1cc(C(=O)O)on1 | 5.3 µM | Toxic | 75% |  |  |
| O=C(O)c1cc(Cc2cccc(Br)c2)[nH]n1 | 103 µM | Non-toxic | 75% | Dose-dependent effect |  |
| Cc1cc(C(=O)O)n[nH]1 | 1.4 µM | Toxic | 75% | Dose-dependent effect |  |
| O=C(O)c1cc(Cc2cccc(F)c2)[nH]n1 | 32.6 µM | Non-toxic | 75% | Dose-dependent effect |  |
| O=C(O)c1cc(Cc2cccc(Cl)c2)n[nH]1 | 72.5 µM |  | 75% | Dose-dependent effect | Active |
